High-throughput results as filed in PubChem.
An excerpt weighted towards active compounds, which were near 3.5% of everything screened.
MrgX1 allo act: allosterically activates human MrgX1 receptor signaling; Q96LB2; B-score at 10 µM; MrgX1-HEK293, Fluo-4 calcium flux, FDSS; hits give high values; hit rate 0.63% among 310,000;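 active means plate-corrected calcium response at least 3 library SD above typical, normal starting fluorescence, not activating the receptor alone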;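 further: compound read alongside a low EC10 to EC30 dose of BAM8-22 agonist; peak minus trough fluorescence over baseline measured at the second addition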
Target sequence (Q96LB2 whole entry, looked up): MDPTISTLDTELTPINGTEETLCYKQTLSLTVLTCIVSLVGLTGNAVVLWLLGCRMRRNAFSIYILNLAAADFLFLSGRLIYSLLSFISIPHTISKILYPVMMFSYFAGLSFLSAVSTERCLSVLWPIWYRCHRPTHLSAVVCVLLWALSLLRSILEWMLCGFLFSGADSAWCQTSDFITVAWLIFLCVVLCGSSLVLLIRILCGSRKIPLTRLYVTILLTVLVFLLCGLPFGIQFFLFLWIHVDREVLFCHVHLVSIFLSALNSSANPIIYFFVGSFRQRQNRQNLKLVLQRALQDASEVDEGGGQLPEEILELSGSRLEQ
MrgX1 antag: human MrgX1 receptor antagonism, primary screen | MRGX1-HEK293 calcium flux, Fluo-4, BAM8-22 antagonism; hits give low values | Q96LB2 | AID 588676 | B-score at 10 µM | hit rate 1.3% among 310,000;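 active means calcium-response B-score plate-corrected more than 3 library SD below zero, starting fluorescence within 5 deviations, no agonist response on first addition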;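 further: peak minus trough fluorescence over baseline after final BAM8-22 challenge near maximal dose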
RGS4 block: inhibitors of human RGS4 | B-score at 10 µM | hit rate 0.45% among 310,000 | HEK293 M3R/RGS4 inducible, Fluo-4 calcium flux; hits give high values; triggered by carbachol at its EC20;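 active means B-score, a plate-corrected calcium signal, over three deviations above library mean, with baseline fluorescence within five deviations of library mean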;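 further: RGS4 expression induced by doxycycline in cells with stable M3 receptor; B-score is computed from the integrated fluorescence ratio over baseline after carbachol; higher B-score means a larger calcium signal and so more RGS4 inhibition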
MrgX1 agonist: activates human MrgX1 receptor signaling; hit rate 0.44% among 310,000; B-score at 10 µM; MrgX1-HEK293 cells, Fluo-4 calcium fluorescence, agonist mode; hits give high values; Q96LB2;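 active means calcium response B-score plate-corrected fluorescence ratio at least 3 library SD, with starting fluorescence B-score inside 5 SD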
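Test system: HEK293 cells stably expressing human MrgX1 receptor; amount: 15,000 cells per well; doses: compound delivered in addition one of three; times: overnight plating before 1 h dye loading; detection: Fluo-4 NW calcium-flux fluorescence, kinetic read; read-out basis: B-scored fluorescence response ratio; controls: positive and negative controls per plate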
RGS4 act: RGS4 potentiation or activation; HEK293 M3R/inducible RGS4, carbachol calcium flux Fluo4; hits give low values; B-score at 10 µM; hit rate 0.92% among 310,000; AID 463111;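 active means B-score of the integrated calcium signal more than 4 SD below the library mean, with starting fluorescence not abnormally high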;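 further: negative B-score means reduced calcium response which marks RGS4 activation or potentiation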
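Also added: carbachol at ECmax as muscarinic agonist stimulus; Assay system: HEK293 cells with stable M3R and inducible RGS4; Timing: overnight RGS4 induction, 30 min dye load 37 °C, 20 min compound RT; Measured by: Fluo4-AM (2 µM) calcium-flux fluorescence, kinetic read.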
Each line names hits and unclear results; the compound was inactive in the other large screens.

Cc1nsc2nc3c(F)c(F)c(F)c(F)c3cc12	none
CC(C)[C@H](NS(=O)(=O)c1ccccc1)C(=O)OCC(=O)Nc1ccccc1Sc1ccccc1	MrgX1 antag -6.44
COc1ccccc1NC(=O)C(Sc1ccccc1)c1ccccc1 (centres undefined)	none
O=c1c(-c2nc3ccccc3o2)c2oc3ccccc3n2c2ccccc12	RGS4 act -9.6 (no result: MrgX1 allo act, MrgX1 antag, MrgX1 agonist)
Cc1ccc([C@@H]2CC=C(C(=O)O)[C@H](c3ccccc3F)N2S(=O)(=O)c2ccc(C)cc2)cc1	MrgX1 allo act 8.9 (no result: RGS4 block, RGS4 act)
COc1ccccc1NC(=O)CCCCCN1C(=O)c2cccc([N+](=O)[O-])c2C1=O	none
O=C(Cc1cccc2ccccc12)Nc1ccc(Br)cc1C(=O)O	MrgX1 antag -6.3
C=CC[n+]1c(-c2ccc(C)cc2)csc1Nc1c(C)n(C)n(-c2ccccc2)c1=O	RGS4 act -7.9
O=C(NCCC1=CCCCC1)C(=O)NCC(c1ccco1)N1CCN(c2ccc(F)cc2)CC1 (centres undefined)	none
Cc1nc(C2CCC3C4CCC5=CC(=O)CC[C@]5(C)C4CC[C@]23C)cs1 (some centres undefined)	RGS4 act -10
COc1cc(/C=N/Nc2nc(-c3ccc(S(=O)(=O)N(C)C)cc3)cs2)ccc1O	RGS4 act -7.4
COc1cc(/C=N/NC(=O)Cc2ccc(Br)cc2)cc(OC)c1O	MrgX1 allo act 7.49
O=S(=O)(NCc1cc(-c2ccccc2Cl)no1)c1ccc(Cl)cc1	none
COc1cc(/C=N/NC(=O)c2cc3c(ccc4ccccc43)o2)cc(OC)c1O	RGS4 act -7.31
Cc1c(N2C(=O)/C(=C\c3ccc(N(C)C)cc3)N(C)C2=S)c(=O)n(-c2ccccc2)n1C	MrgX1 antag -4.5 (no result: RGS4 block, RGS4 act)
C=C(C)CSc1nc2sc3c(c2c(=O)n1-c1ccccc1)CCN(C)C3	RGS4 act -7.5
CC(C)(C)C(=O)NC(=S)NNC(=O)c1ccc(Cl)cc1Cl	RGS4 act -7
CN(C)C(CNC(=O)c1ccc(-c2ccccc2)cc1)c1ccccc1 (centres undefined)	none
O=C(C(Cc1ccccc1)NS(=O)(=O)c1cccc2cccnc12)N1CCc2ccccc21 (centres undefined)	none
O=C(Nc1ccc(Cl)cc1)NC1CCCC1Cc1ccco1 (centres undefined)	none
CC1CCN(C(=O)CNC(=O)CNS(=O)(=O)c2ccccc2)CC1	none
CC(=O)c1ccc(NC(=S)NC(=O)/C=C/c2ccco2)cc1	none
CCCCC(=O)Nc1nc2c(s1)COc1ccccc1-2	none
CCOC(=O)c1c(CSC(=N)N)n(-c2ccc(C)cc2)c2cc(Br)c(OC(C)=O)cc12	MrgX1 antag -7.6
O=C1C(Cl)=C(N2CCCC2)C(=O)N1c1ccc(F)cc1	none
COc1ccc(Nc2nc(-c3cccc(OC)c3O)nc3ccccc23)cc1	RGS4 act -7.6
C#CCOCCOCCOCCNc1nc(N2CCN(C(=O)CCCCCCCCCCNC(=O)[C@H]([C@@H](C)CC)n3cc(CCCCN=C(N)N)nn3)CC2)nc(N2CCN(C(=O)CCCCCCCCCCNC(=O)[C@H](CCCN=C(N)N)n3cc(C[C@@H](C)CC)nn3)CC2)n1	MrgX1 agonist 33 (no result: RGS4 block, RGS4 act)
NS(=O)(=O)c1ccc(N/N=C/c2ccccc2Br)cc1	MrgX1 allo act 6.8
O=C(Nc1ccc(-c2nc3ccccc3o2)cc1)c1ccc(N2CCOCC2)c([N+](=O)[O-])c1	MrgX1 antag -6.5
CCn1c(CN2CCN(Cc3ccc(C)cc3)C(CCO)C2)nc2ccccc21 (centres undefined)	none
Cc1ccc(C2=CC(C)(c3ccc(C)cc3)Nc3nc(C(F)(F)F)nn32)cc1 (centres undefined)	RGS4 act -7
COc1cccc(NC(=S)/C(=C(\[O-])c2ccc([N+](=O)[O-])cc2)[n+]2ccccc2)c1	none
COc1cc(Br)cc(/C=N/NC(=O)Cc2ccccc2)c1O	none
Cc1cccc(N(CC(O)CON=C2c3ccccc3-c3ccccc32)S(C)(=O)=O)c1 (centres undefined)	MrgX1 antag -4.9
CC(=O)N1CCN(Cc2nc(C(c3ccccc3)c3ccccc3)no2)CC1	RGS4 act -7.5
Cc1c([N+](=O)[O-])cc(S(=O)(=O)Nc2ccc(-c3ccc(N4CCCC4)nn3)cc2)cc1[N+](=O)[O-]	none
COCc1cc(C)nc(SCc2ccc(Cl)cc2)c1C#N	RGS4 act -7.62
C=CCn1c(C)cc(C(=O)Cn2ncc(Cl)c(Cl)c2=O)c1C	none
CCC(C)NC(=O)c1ccccc1NC(=O)CN1C(=O)c2ccccc2S1(=O)=O (centres undefined)	none
CCOC(=O)C1CCN(C(=O)COC(=O)CN(C)S(=O)(=O)c2ccc(NC(C)=O)cc2)CC1	none
O=C(NC(Nc1nc2ccc([N+](=O)[O-])cc2s1)(C(F)(F)F)C(F)(F)F)c1cccnc1	none
CC1CCCN(C(=O)COC(=O)c2ccc(=O)n(Cc3ccccc3)n2)C1 (centres undefined)	none
COc1cc(C(=O)NNC(=S)NC(=O)c2ccc3c(c2)OCO3)cc(OC)c1OC	none
